# ChEMBL document CHEMBL5705901, “Exploiting selective BCL-2 family inhibitors to dissect cell survival dependencies and define improved strategies for cancer therapy” (Sci Transl Med, 2015)
# The source made the active and inactive calls. No cut-off for these calls is given here.
# Experiments:
# EBC-1 = experiment: Synergistic antitumor activity against human EBC-1 cells xenografted in po dosed SCID-bg mouse assessed as maximum tumor growth inhibition in presence of docetaxel relative to control; assay type: functional
# Procedure, shortened: (§1)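 Xenografts dosed with oral inhibitor plus intravenous docetaxel. TGImax = 100(1 − Tv/Cv), from mean treated and control tumor volumes; TGD = 100(T/C − 1), from median times to reach 1 cm3. Group size 5 mice (NCI-H747, A549-FP3, EBC-1, OVCAR-5), 8 (NCI-H358), 10 (NCI-H1650).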
# MOLT-4 = experiment: Induction of apoptosis in human MOLT-4 cells assessed as caspase-3/7 activation at 1 to 667 nM incubated for 4 hrs; assay type: functional, cell-based; details: dose 1-667 nM
# Procedure, shortened: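 Molt-4 cells were incubated with increasing concentrations for 4 h, and caspase-3/7 activation was measured. Values are the mean of triplicate experiments ± SD.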
# NCI-H196 = experiment: Synergistic antiproliferative activity against 5 times passaged human NCI-H1963 cells xenografted in mouse assessed as reduction in tumor volume at 25 mg/kg, po co-administered with venetoclax twice a day for 14 days; assay type: functional, organism-based; details: time 14.0 day
# MDA-MB-231 [1] = experiment: Antitumor activity against LC3 positive human MDA-MB-231 cells xenografted in SCID mouse assessed as maximum tumor growth inhibition at 25 mg/kg, po administered daily for 14 days relative to control; assay type: functional; details: MDA-MB-231, 336 h, time 14 day, read-out: TGI
# Procedure, shortened: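 MDA-MB-231 LC3 metastatic breast cancer xenograft, 10 mice per group, with a vehicle control. Dosing: oral agent 25 mg/kg daily for 14 days; docetaxel 7.5 mg/kg iv once; combination gives both regimens. Mean tumor volumes tracked. TGImax = 100(1 − Tv/Cv) from mean treated vs control volumes. TGD = 100(T/C − 1) from median times to reach 1 cm3.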
# [2] = Toxicity in po dosed SCID mouse assessed as body weight loss relative to control; assay type: organism-based; details: in vivo
# A549 [3] = experiment: Antitumor activity against 3 times passaged human A549 cells xenografted in po dosed SCID mouse assessed as maximum tumor growth inhibition relative to control; assay type: functional
# A549 [4] = experiment: Antitumor activity against 3 times passaged human A549 cells xenografted in po dosed SCID mouse assessed as tumor growth delay relative to control; assay type: functional
# NCI-H358 [5] = experiment: Antitumor activity against human NCI-H358 cells xenografted in po dosed SCID mouse assessed as maximum tumor growth inhibition relative to control; assay type: functional
# NCI-H358 [6] = experiment: Synergistic antitumor activity against human NCI-H358 cells xenografted in po dosed SCID mouse assessed as maximum tumor growth inhibition in presence of docetaxel relative to control; assay type: functional; procedure, shortened: as §1
# NCI-H358 [7] = experiment: Synergistic antitumor activity against human NCI-H358 cells xenografted in po dosed SCID mouse assessed as tumor growth delay in presence of docetaxel relative to control; assay type: functional; procedure, shortened: as §1
# NCI-H146 = experiment: Induction of apoptosis in Bcl-xl dependent human NCI-H146 cells assessed as cytochrome C release from mitochondria at 0.1 to 1000 nM incubated for 4 hrs by immunoblot analysis; assay type: functional, cell-based; details: dose 0.1-1000 nM
# Procedure, shortened: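 NCI-H146 cells were treated for 4 h with increasing concentrations. Mitochondrial and cytosolic fractions were separated, and cytochrome c in each was determined by immunoblotting.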
# MDA-MB-231 [8] = experiment: Synergistic antiproliferative activity against human MDA-MB-231 cells assessed as reduction in cell viability by measuring bliss sum score incubated for 72 hrs in presence of docetaxel by CellTiter-Glo cell vaibility assay; assay type: functional
# HCC1569 = experiment: Synergistic antiproliferative activity against human HCC1569 cells assessed as reduction in cell viability by measuring bliss sum score incubated for 72 hrs in presence of docetaxel by CellTiter-Glo cell vaibility assay; assay type: functional
# T47D [9] = experiment: Synergistic antiproliferative activity against human T47D cells assessed as reduction in cell viability by measuring bliss sum score incubated for 72 hrs in presence of docetaxel by CellTiter-Glo cell vaibility assay; assay type: functional
# BT-20 = experiment: Synergistic antiproliferative activity against human BT-20 cells assessed as reduction in cell viability by measuring bliss sum score incubated for 72 hrs in presence of docetaxel by CellTiter-Glo cell vaibility assay; assay type: functional
# HCC1143 = experiment: Synergistic antiproliferative activity against human HCC1143 cells assessed as reduction in cell viability by measuring bliss sum score incubated for 72 hrs in presence of docetaxel by CellTiter-Glo cell vaibility assay; assay type: functional
# NCI-H460 = experiment: Synergistic antiproliferative activity against human NCI-H460 cells assessed as reduction in cell viability by measuring bliss sum score incubated for 72 hrs in presence of docetaxel by CellTiter-Glo cell vaibility assay; assay type: functional
# OVCAR-3 = experiment: Synergistic antiproliferative activity against human OVCAR-3 cells assessed as reduction in cell viability by measuring bliss sum score incubated for 72 hrs in presence of docetaxel by CellTiter-Glo cell vaibility assay; assay type: functional
# OVCAR-5 = experiment: Synergistic antiproliferative activity against human OVCAR-5 cells assessed as reduction in cell viability by measuring bliss sum score incubated for 72 hrs in presence of docetaxel by CellTiter-Glo cell vaibility assay; assay type: functional
# OVCAR-4 = experiment: Antagonistic antiproliferative activity against human OVCAR-4 cells assessed as reduction in cell viability by measuring bliss sum score incubated for 72 hrs in presence of docetaxel by CellTiter-Glo cell vaibility assay; assay type: functional
# ZR-75-1 = experiment: Induction of apoptosis in human ZR-75-1 cells assessed as increase in caspase cleavage incubated for 48 hrs in presence of docetaxel by immunoblot analysis; assay type: functional, cell-based
# MDA-MB-468 = experiment: Induction of apoptosis in human MDA-MB-468 cells assessed as poly(ADP-ribose) polymerase cleavage incubated for 48 hrs in presence of docetaxel by immunoblot analysis; assay type: functional, cell-based
# MCF7 = experiment: Induction of apoptosis in human MCF7 cells expressing luciferase assessed as accumulation of cells with sub-G0-G1 DNA content at 1 uM incubated for 48 hrs in presence of docetaxel by flow cytometric analysis; assay type: functional, cell-based
# T47D [10] = experiment: Induction of apoptosis in human T47D cells assessed as accumulation of cells with sub-G0-G1 DNA content at 1 uM incubated for 48 hrs in presence of docetaxel by flow cytometric analysis; assay type: functional, cell-based
# MDA-MB-231 [11] = experiment: Induction of apoptosis in human MDA-MB-231 cells assessed as accumulation of cells with sub-G0-G1 DNA content at 1 uM incubated for 48 hrs in presence of docetaxel by flow cytometric analysis; assay type: functional, cell-based
# MDA-MB-361 = experiment: Induction of apoptosis in human MDA-MB-361 cells assessed as accumulation of cells with sub-G0-G1 DNA content at 1 uM incubated for 48 hrs in presence of docetaxel by flow cytometric analysis; assay type: functional, cell-based
# UAC812 = experiment: Induction of apoptosis in UAC812 (unknown origin) cells assessed as accumulation of cells with sub-G0-G1 DNA content at 1 uM incubated for 48 hrs in presence of docetaxel by flow cytometric analysis; assay type: functional, cell-based
# [12] = Inhibition of granulocyte colony formation in human bone marrow cells at 0.1 to 20 uM incubated for 14 to 16 days in presence of docetaxel by light microscopic analysis; assay type: toxicity, cell-based; details: bone marrow cell, dose lower 0.1 µM, time lower 14 day, dose upper 20 µM, time upper 16 day
# Procedure, shortened: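 Human bone marrow granulocyte colony-forming assay in semisolid medium, increasing inhibitor concentrations ± 5 nM docetaxel; colonies counted by light microscopy after 14 days; triplicate means with SD; combinations compared with docetaxel alone by Student's t test.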
smiles,measurement,setting,value
Cc1c(-c2ccc(N3CCc4cccc(C(=O)Nc5nc6ccccc6s5)c4C3)nc2C(=O)O)cnn1CC12CC3CC(CC(C3)C1)C2,TGI,EBC-1,88%
same,Activity,MOLT-4,Active
same,Activity,NCI-H196,Active
same,inhibition in vivo at 25 mg/kg,MDA-MB-231 [1],55%
same,Activity,[2],< 9%
same,TGI,A549 [3],67%
same,Activity,A549 [4],108%
same,TGI,NCI-H358 [5],62%
same,TGI,NCI-H358 [6],91%
same,Activity,NCI-H358 [7],233%
CN(C)CC#Cc1ccc(OCCCc2sc(N3CCc4cccc(C(=O)Nc5nc6ccccc6s5)c4C3)nc2C(=O)O)c(F)c1 [A-1155463],Activity,NCI-H146,Active
same,Activity_index,MDA-MB-231 [8],277
same,Activity_index,HCC1569,185
same,Activity_index,T47D [9],250
same,Activity_index,BT-20,260
same,Activity_index,HCC1143,195
same,Activity_index,NCI-H460,105
same,Activity_index,OVCAR-3,683
same,Activity_index,OVCAR-5,706
same,Activity_index,OVCAR-4,-129
CC1(C)CCC(c2ccc(Cl)cc2)=C(CN2CCN(c3ccc(C(=O)NS(=O)(=O)c4ccc(N[C@H](CCN5CCOCC5)CSc5ccccc5)c(S(=O)(=O)C(F)(F)F)c4)cc3)CC2)C1 [NAVITOCLAX],Activity,ZR-75-1,Active
same,Activity,MDA-MB-468,Active
same,Activity,MCF7,Active
same,Activity,T47D [10],Active
same,Activity,MDA-MB-231 [11],Active
same,Activity,MDA-MB-361,Active
same,Activity,UAC812,Active
same,Activity,[12],Toxic
